Assay results from ChEMBL document CHEMBL2150901, “Synthesis and biological activity of tricyclic cycloalkylimidazo-, pyrimido- and diazepinopurinediones” (Eur J Med Chem, 2011).
Activity calls are given as the source filed them. No cut-off for these calls is given here.

Tests used:
Rattus norvegicus [1] = test: Anticonvulsant activity in po dosed Sprague-Dawley albino rat assessed as protection against maximal electroshock-induced seizures; format: functional
Rattus norvegicus [2] = test: Anticonvulsant activity in po dosed Sprague-Dawley albino rat assessed as protection against subcutaneous pentylenetetrazole-induced seizures; format: functional
Adenosine receptor A3 = target: T1, Adenosine receptor A3 (Homo sapiens, UniProt P0DMS8); test: Displacement of [3H]PSB-11 from human recombinant adenosine A3 receptor expressed in CHO cells; format: cell-based
T1 sequence (P0DMS8 whole entry): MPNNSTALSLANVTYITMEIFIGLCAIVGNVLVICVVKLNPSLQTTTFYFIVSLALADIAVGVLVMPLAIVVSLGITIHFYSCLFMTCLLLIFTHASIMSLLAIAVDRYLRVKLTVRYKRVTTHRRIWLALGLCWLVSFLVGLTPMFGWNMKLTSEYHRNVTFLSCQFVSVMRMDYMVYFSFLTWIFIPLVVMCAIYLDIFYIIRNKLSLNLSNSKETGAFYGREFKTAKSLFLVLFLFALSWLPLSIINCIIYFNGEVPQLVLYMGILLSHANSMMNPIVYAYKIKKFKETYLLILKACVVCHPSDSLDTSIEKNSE

Adenosine receptor A1 [3] = target: T2, Adenosine receptor A1 (Homo sapiens, UniProt P30542); test: Displacement of [3H]CCPA from human recombinant adenosine A1 receptor expressed in CHO cells; format: cell-based
T2 sequence (P30542 whole entry): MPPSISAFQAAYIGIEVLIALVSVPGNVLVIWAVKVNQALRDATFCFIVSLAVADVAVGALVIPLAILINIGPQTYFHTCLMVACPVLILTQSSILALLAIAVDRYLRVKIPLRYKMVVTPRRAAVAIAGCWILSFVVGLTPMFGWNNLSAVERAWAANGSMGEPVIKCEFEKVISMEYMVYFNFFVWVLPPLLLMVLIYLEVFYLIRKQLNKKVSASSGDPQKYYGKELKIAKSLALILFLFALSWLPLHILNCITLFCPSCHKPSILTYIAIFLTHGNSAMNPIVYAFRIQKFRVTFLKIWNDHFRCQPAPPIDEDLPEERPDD

[4] = target: T3, Adenosine receptor A2b (Homo sapiens) (UniProt P29275); conditions: CHO, 10 uM
T3 sequence (whole entry): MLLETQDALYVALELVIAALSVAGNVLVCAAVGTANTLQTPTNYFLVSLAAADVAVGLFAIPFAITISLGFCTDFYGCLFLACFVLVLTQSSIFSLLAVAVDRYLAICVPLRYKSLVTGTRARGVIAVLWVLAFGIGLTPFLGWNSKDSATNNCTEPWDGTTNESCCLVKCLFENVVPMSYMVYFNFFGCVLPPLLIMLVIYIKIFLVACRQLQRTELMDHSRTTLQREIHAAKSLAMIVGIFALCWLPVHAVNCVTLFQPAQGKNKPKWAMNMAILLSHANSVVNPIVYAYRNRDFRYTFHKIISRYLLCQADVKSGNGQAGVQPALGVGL

[5] = target: T3, Adenosine receptor A2b (Homo sapiens); test: Displacement of [3H]PSB-603 from human recombinant adenosine A2B receptor expressed in CHO cells at 10 uM; format: cell-based
How it was run: (§1)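 CHO cell membranes expressing the human receptor. Radioligands: A1 [3H]CCPA; A2B [3H]ZM241385 or [3H]PSB-603; A3 [3H]PSB-11. […] Potent compounds run at 6–7 concentrations spanning 3 orders of magnitude; Ki ± SEM.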

Mus musculus [6] = test: Anticonvulsant activity in F1 albino mouse assessed as protection against maximal electroshock-induced seizures at 300 mg/kg, ip after 0.25 hrs; format: functional, organism-based; design: dose 300 mg/kg
How it was run: (§2)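 Male albino F-1 mice (18–25 g), groups of 1–5 (rotorod 2–8). Compound given ip as a suspension in 0.5% methylcellulose at 30, 100 and 300 mg/kg. Seizures by maximal electroshock or subcutaneous pentylenetetrazole; neurotoxicity by rotorod. Read at 0.5 and 4 h, with some at 0.25, 1 and 2 h. Value is the minimum active dose, with protected (or toxic)/tested animals.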

Mus musculus [7] = test: Anticonvulsant activity in F1 albino mouse assessed as protection against maximal electroshock-induced seizures at 300 mg/kg, ip after 0.5 hrs; format: functional, organism-based; design: dose 300 mg/kg; how it was run: as §2
Mus musculus [8] = test: Anticonvulsant activity in F1 albino mouse assessed as protection against maximal electroshock-induced seizures at 300 mg/kg, ip after 1 hr; format: functional, organism-based; design: dose 300 mg/kg; how it was run: as §2
Mus musculus [9] = test: Anticonvulsant activity in F1 albino mouse assessed as protection against maximal electroshock-induced seizures at 300 mg/kg, ip after 4 hrs; format: functional, organism-based; design: dose 300 mg/kg; how it was run: as §2
Mus musculus [10] = test: Anticonvulsant activity in F1 albino mouse assessed as protection against subcutaneous pentylenetetrazole-induced seizures at 300 mg/kg, ip after 0.25 hrs; format: functional, organism-based; design: dose 300 mg/kg; how it was run: as §2
Mus musculus [11] = test: Anticonvulsant activity in F1 albino mouse assessed as protection against subcutaneous pentylenetetrazole-induced seizures at 300 mg/kg, ip after 0.5 hrs; format: functional, organism-based; design: dose 300 mg/kg; how it was run: as §2
Mus musculus [12] = test: Toxicity in F1 albino mouse assessed as myoclonic jerks at 300 mg/kg, ip after 0.5 hrs; format: organism-based; design: dose 300 mg/kg, route intraperitoneal; conditions: in vivo
How it was run: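 Male albino F-1 mice (18–25 g) were dosed i.p. with a suspension in 0.5% methylcellulose in water at 30, 100 and 300 mg/kg. Screening used MES, subcutaneous pentylenetetrazole (ScMet) and rotorod tests, with 1–5 mice per seizure test.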

Mus musculus [13] = test: Anticonvulsant activity in F1 albino mouse assessed as protection against subcutaneous pentylenetetrazole-induced seizures at 300 mg/kg, ip after 1 hr; format: functional, organism-based; design: dose 300 mg/kg; how it was run: as §2
Mus musculus [14] = test: Anticonvulsant activity in F1 albino mouse assessed as protection against subcutaneous pentylenetetrazole-induced seizures at 300 mg/kg, ip after 4 hrs; format: functional, organism-based; design: dose 300 mg/kg; how it was run: as §2
Mus musculus [15] = test: Neurotoxicity in F1 albino mouse assessed as minimal motor impairment at 300 mg/kg, ip after 0.25 hrs by rotorod test; format: toxicity, organism-based; design: dose 300 mg/kg, route intraperitoneal; conditions: in vivo; how it was run: as §2
Mus musculus [16] = test: Neurotoxicity in F1 albino mouse assessed as minimal motor impairment at 100 mg/kg, ip after 0.5 hrs by rotorod test; format: toxicity, organism-based; design: dose 100 mg/kg, route intraperitoneal; conditions: in vivo; how it was run: as §2
Mus musculus [17] = test: Neurotoxicity in F1 albino mouse assessed as minimal motor impairment at 300 mg/kg, ip after 1 hr by rotorod test; format: toxicity, organism-based; design: dose 300 mg/kg, route intraperitoneal; conditions: in vivo; how it was run: as §2
Mus musculus [18] = test: Neurotoxicity in F1 albino mouse assessed as minimal motor impairment at 300 mg/kg, ip after 4 hrs by rotorod test; format: toxicity, organism-based; design: dose 300 mg/kg, route intraperitoneal; conditions: in vivo; how it was run: as §2
Adenosine receptor A2a [19] = target: T4, Adenosine receptor A2a (Homo sapiens, UniProt P29274); test: Displacement of [3H]MSX-2 from human recombinant adenosine A2A receptor expressed in CHO cells; format: cell-based
T4 sequence (P29274 whole entry): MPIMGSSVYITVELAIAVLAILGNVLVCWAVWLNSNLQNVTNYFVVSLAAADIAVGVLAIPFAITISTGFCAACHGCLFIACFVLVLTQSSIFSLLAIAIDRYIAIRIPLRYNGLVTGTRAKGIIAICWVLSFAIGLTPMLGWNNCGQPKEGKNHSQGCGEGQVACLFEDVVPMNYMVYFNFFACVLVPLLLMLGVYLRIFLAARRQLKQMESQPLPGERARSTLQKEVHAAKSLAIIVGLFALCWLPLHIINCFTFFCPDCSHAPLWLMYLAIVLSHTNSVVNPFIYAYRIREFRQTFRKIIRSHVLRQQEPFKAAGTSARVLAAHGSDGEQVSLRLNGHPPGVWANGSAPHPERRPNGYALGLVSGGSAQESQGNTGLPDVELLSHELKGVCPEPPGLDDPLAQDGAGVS

Adenosine receptor A2b = target: T5, Adenosine receptor A2b (Homo sapiens, UniProt P29275); test: Displacement of [3H]PSB-603 from human recombinant adenosine A2B receptor expressed in CHO cells; format: cell-based; how it was run: as §1
T5 sequence (P29275 whole entry): T3 sequence (whole entry)

[20] = target: T6, Adenosine receptor A1 (Homo sapiens) (UniProt P30542); test: Displacement of [3H]CCPA from human recombinant adenosine A1 receptor expressed in CHO cells at 10 uM; format: cell-based; how it was run: as §1
T6 sequence (whole entry): T2 sequence (P30542 whole entry)

Rattus norvegicus [21] = organism: Rattus norvegicus; test: Selectivity ratio of Ki for adenosine A1 receptor in rat brain cortical membrane to Ki for adenosine A2A receptor in rat brain striatal membrane; format: cell membranes
How it was run: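 Ki ratios from radioligand competition binding. Rat A1 used brain cortical membranes and rat A2A used brain striatal membranes. Human A1 and A2A used membranes of CHO cells expressing the receptors. A1 radioligand [³H]CCPA; A2A radioligand [³H]MSX-2. Potent compounds were tested at 6–7 concentrations spanning 3 orders of magnitude.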

Adenosine receptor A2a [22] = target: Adenosine receptor A2a (Rattus norvegicus, UniProt P30543); test: Displacement of [3H]MSX-2 from adenosine A2A receptor in rat brain striatal membrane; format: cell membranes
Sequence of Adenosine receptor A2a (Rattus norvegicus, UniProt P30543) (P30543 whole entry): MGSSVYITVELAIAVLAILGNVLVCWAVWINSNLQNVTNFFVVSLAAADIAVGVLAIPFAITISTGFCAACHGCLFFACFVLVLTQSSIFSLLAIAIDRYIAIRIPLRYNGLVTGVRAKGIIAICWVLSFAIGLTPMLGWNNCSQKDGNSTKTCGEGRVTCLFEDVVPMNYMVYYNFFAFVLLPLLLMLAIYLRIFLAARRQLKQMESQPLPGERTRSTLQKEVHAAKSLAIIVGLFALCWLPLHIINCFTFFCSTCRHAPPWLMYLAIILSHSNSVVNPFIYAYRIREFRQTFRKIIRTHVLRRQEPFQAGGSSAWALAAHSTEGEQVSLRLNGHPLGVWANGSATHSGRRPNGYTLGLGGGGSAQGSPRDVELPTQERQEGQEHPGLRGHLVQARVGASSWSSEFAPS

[23] = target: T7, Adenosine receptor A1 (Rattus norvegicus) (UniProt P25099); test: Displacement of [3H]CCPA from adenosine A1 receptor in rat brain cortical membrane at 25 uM; format: cell membranes
T7 sequence (whole entry): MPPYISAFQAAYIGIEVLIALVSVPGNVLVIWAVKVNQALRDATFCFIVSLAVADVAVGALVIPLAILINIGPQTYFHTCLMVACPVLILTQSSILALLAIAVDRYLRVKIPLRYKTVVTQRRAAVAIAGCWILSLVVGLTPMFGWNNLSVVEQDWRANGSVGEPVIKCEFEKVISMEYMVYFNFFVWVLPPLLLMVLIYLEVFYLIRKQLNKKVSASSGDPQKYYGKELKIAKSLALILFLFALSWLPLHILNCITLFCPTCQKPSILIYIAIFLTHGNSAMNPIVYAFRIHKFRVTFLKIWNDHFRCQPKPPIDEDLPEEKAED

Adenosine receptor A1 [24] = target: T8, Adenosine receptor A1 (Rattus norvegicus, UniProt P25099); test: Displacement of [3H]CCPA from adenosine A1 receptor in rat brain cortical membrane; format: cell membranes
T8 sequence (P25099 whole entry): T7 sequence (whole entry)

Mus musculus [25] = test: Neurotoxicity in F1 albino mouse assessed as minimal motor impairment at 300 mg/kg, ip after 0.5 hrs by rotorod test; format: toxicity, organism-based; design: dose 300 mg/kg, route intraperitoneal; conditions: in vivo; how it was run: as §2
Adenosine receptor A2a [26] = target: T4, Adenosine receptor A2a; conditions: CHO, 10 uM
[27] = target: Adenosine receptor A2a (Rattus norvegicus) (UniProt P30543); conditions: Brain, Membrane, 25 uM
Sequence of Adenosine receptor A2a (Rattus norvegicus) (P30543 whole entry): as the sequence (P30543 whole entry) above

[28] = target: T9, Adenosine receptor A3 (Homo sapiens) (UniProt P0DMS8); test: Displacement of [3H]PSB-11 from human recombinant adenosine A3 receptor expressed in CHO cells at 10 uM; format: cell-based; how it was run: as §1
T9 sequence (whole entry): T1 sequence (P0DMS8 whole entry)

[29] = target: T7, Adenosine receptor A1 (Rattus norvegicus); conditions: Brain, 10 uM

Row | SMILES | Ki (Adenosine receptor A3) [µM] | Ki (Adenosine receptor A1 [3]) [µM] | inhibition [5] [%] | Activity (Mus musculus [6]) | Activity (Mus musculus [7]) | Activity (Mus musculus [8]) | Activity (Mus musculus [9]) | Activity (Mus musculus [10]) | Activity (Mus musculus [11]) | Activity (Mus musculus [13]) | Activity (Mus musculus [14]) | Activity (Mus musculus [15]) | Activity (Mus musculus [17]) | Activity (Mus musculus [18]) | Ki (Adenosine receptor A2a [19]) [µM] | Ki (Adenosine receptor A2b) [µM] | inhibition [20] [%] | Ratio Ki (Rattus norvegicus [21]) | Ki (Adenosine receptor A2a [22]) [µM] | Ki (Adenosine receptor A1 [24]) [µM] | other results
1 | CCCC(CCC)C(=O)O [VALPROIC ACID] |  |  |  |  |  |  |  |  |  |  |  |  |  |  |  |  |  |  |  |  | ED50 (Rattus norvegicus [1]): 287 mg/kg; ED50 (Rattus norvegicus [2]): 209 mg/kg
2 | CCn1c(=O)c2c(nc(/C=C/c3ccc(OC)c(OC)c3)n2C)n(CC)c1=O [ISTRADEFYLLINE] | 4.47 | 2.07 |  |  |  |  |  |  |  |  |  |  |  |  |  |  |  |  |  |  | inhibition [4]: 47%
3 | Cn1c(=O)c2c(nc3n2CCCCN3C2CCCCCCC2)n(C)c1=O | 1.67 | > 10 | 0 | inactive | inactive | inactive | inactive | inactive | inactive | inactive | inactive | Non-toxic | Non-toxic | Non-toxic | 2.4 | > 10 | 29 | > 1 | 6.86 | > 10 | Activity (Mus musculus [12]): Toxic; Activity (Mus musculus [16]): Non-toxic; inhibition [23]: 16%
4 | Cn1c(=O)c2c(nc3n2CCCN3C23CC4CC(CC(C4)C2)C3)n(C)c1=O | 1.29 | > 10 | 0 | inactive | inactive | inactive | inactive | inactive | inactive | inactive | inactive | Non-toxic | Non-toxic | Non-toxic | > 10 | > 10 | 15 | 1 | > 10 | > 10 | Activity (Mus musculus [25]): Non-toxic; inhibition [23]: 7%; inhibition (Adenosine receptor A2a [26]): 0%; inhibition [27]: 13%
5 | Cn1c(=O)c2c(nc3n2CCN3C2CCCCC2)n(C)c1=O | > 10 | > 10 | 11 | inactive | inactive | inactive | inactive | inactive | Active | inactive | inactive | Non-toxic | Non-toxic | Non-toxic | 1.61 | > 10 | 41 | > 4 | 2.58 | > 10 | inhibition [28]: 12%; Activity (Mus musculus [16]): Non-toxic; inhibition [29]: 27%
